According to ChEMBL document CHEMBL1806473, “Structure-based optimization of click-based histone deacetylase inhibitors” (Eur J Med Chem, 2011):

What was measured:
CCRF-CEM [1] = assay: Antiproliferative activity against human CCRF-CEM cells by SRB assay; assay type: functional
Outline: (§1)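 Tested in the NCI in vitro human tumor cell line screen, run by the National Cancer Institute. Each compound was given at five concentrations (100, 10, 1.0, 0.1 and 0.01 μM). GI50 is the drug concentration that reduces growth of treated cells to half that of control cells during drug incubation, judged from the SRB signal.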

K562 [2] = assay: Antiproliferative activity against human K562 cells by SRB assay; assay type: functional; outline: as §1
SR = assay: Antiproliferative activity against human SR cells by SRB assay; assay type: functional
Outline: (§2)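 Cell growth was tested in the NIH in vitro disease-oriented human tumor cell line screen, which NCI ran for these compounds. Compounds were tested at five concentrations (100, 10, 1.0, 0.1 and 0.01 μM), and growth was read by SRB signal. GI50 is the drug concentration that reduces growth of treated cells to half that of control cells during drug incubation.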

EKVX = assay: Antiproliferative activity against human EKVX cells by SRB assay; assay type: functional; outline: as §1
HOP-92 [3] = assay: Antiproliferative activity against human HOP92 cells by SRB assay; assay type: functional; outline: as §1
NCI-H226 [4] = assay: Antiproliferative activity against human NCI-H226 cells by SRB assay; assay type: functional; outline: as §1
NCI-H23 [5] = assay: Antiproliferative activity against human NCI-H23 cells by SRB assay; assay type: functional; outline: as §1
NCI-H460 [6] = assay: Antiproliferative activity against human NCI-H460 cells by SRB assay; assay type: functional; outline: as §1
NCI-H522 = assay: Antiproliferative activity against human NCI-H522 cells by SRB assay; assay type: functional; outline: as §1
COLO 205 = assay: Antiproliferative activity against human COLO205 cells by SRB assay; assay type: functional; outline: as §1
HCT-116 = assay: Antiproliferative activity against human HCT116 cells by SRB assay; assay type: functional; outline: as §1
HCT-15 = assay: Antiproliferative activity against human HCT15 cells by SRB assay; assay type: functional; outline: as §1
HT-29 = assay: Antiproliferative activity against human HT-29 cells by SRB assay; assay type: functional; outline: as §1
SW-620 [7] = assay: Antiproliferative activity against human SW620 cells by SRB assay; assay type: functional; outline: as §2
SF-295 = assay: Antiproliferative activity against human SF295 cells by SRB assay; assay type: functional; outline: as §1
SNB-19 = assay: Antiproliferative activity against human SNB19 cells by SRB assay; assay type: functional; outline: as §1
U-251 = assay: Antiproliferative activity against human U251 cells by SRB assay; assay type: functional; outline: as §2
LOX IMVI [8] = assay: Antiproliferative activity against human LOXIMVI cells by SRB assay; assay type: functional; outline: as §1
SK-MEL-2 = assay: Antiproliferative activity against human SK-MEL-2 cells by SRB assay; assay type: functional; outline: as §1
SK-MEL-28 [9] = assay: Antiproliferative activity against human SK-MEL-28 cells by SRB assay; assay type: functional; outline: as §1
UACC-257 = assay: Antiproliferative activity against human UACC257 cells by SRB assay; assay type: functional; outline: as §2
IGROV-1 [10] = assay: Antiproliferative activity against human IGROV1 cells by SRB assay; assay type: functional; outline: as §1
OVCAR-3 = assay: Antiproliferative activity against human OVCAR3 cells by SRB assay; assay type: functional; outline: as §1
OVCAR-4 [11] = assay: Antiproliferative activity against human OVCAR4 cells by SRB assay; assay type: functional; outline: as §1
OVCAR-8 [12] = assay: Antiproliferative activity against human OVCAR8 cells by SRB assay; assay type: functional; outline: as §1
RXF 393 = assay: Antiproliferative activity against human RXF393 cells by SRB assay; assay type: functional; outline: as §1
TK-10 = assay: Antiproliferative activity against human TK10 cells by SRB assay; assay type: functional; outline: as §2
UO-31 = assay: Antiproliferative activity against human UO31 cells by SRB assay; assay type: functional; outline: as §2
DU-145 = assay: Antiproliferative activity against human DU145 cells by SRB assay; assay type: functional; outline: as §1
MCF7 [13] = assay: Antiproliferative activity against human MCF7 cells by SRB assay; assay type: functional; outline: as §1
MDA-MB-231 = assay: Antiproliferative activity against human MDA-MB-231 cells by SRB assay; assay type: functional; outline: as §1
T47D = assay: Antiproliferative activity against human T47D cells by SRB assay; assay type: functional; outline: as §2
CCRF-CEM [14] = assay: Cytotoxicity against human CCRF-CEM cells; assay type: cell-based
HL-60(TB) = assay: Cytotoxicity against human HL-60(TB) cells; assay type: cell-based
K562 [15] = assay: Cytotoxicity against human K562 cells; assay type: cell-based
MOLT-4 = assay: Cytotoxicity against human MOLT4 cells; assay type: cell-based
HOP-92 [16] = assay: Cytotoxicity against human HOP92 cells; assay type: cell-based
NCI-H226 [17] = assay: Cytotoxicity against human NCI-H226 cells; assay type: cell-based
NCI-H23 [18] = assay: Cytotoxicity against human NCI-H23 cells; assay type: cell-based
NCI-H322M = assay: Cytotoxicity against human NCI-H322M cells; assay type: cell-based
NCI-H460 [19] = assay: Cytotoxicity against human NCI-H460 cells; assay type: cell-based
KM12 = assay: Cytotoxicity against human KM12 cells; assay type: cell-based
SW-620 [20] = assay: Cytotoxicity against human SW620 cells; assay type: cell-based
Outline: (§3)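 Screened by NCI in its in vitro disease-oriented human tumour cell line panel. Compounds tested at five concentrations (100, 10, 1.0, 0.1 and 0.01 μM). Growth read by sulforhodamine B (SRB) signal. GI50 is the concentration reducing growth of treated cells to half that of control cells during the drug incubation.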

LOX IMVI [21] = assay: Cytotoxicity against human LOXIMVI cells; assay type: cell-based
MDA-MB-435 = assay: Cytotoxicity against human MDA-MB-435 cells; assay type: cell-based
SK-MEL-28 [22] = assay: Cytotoxicity against human SK-MEL-28 cells; assay type: cell-based
SK-MEL-5 = assay: Cytotoxicity against human SK-MEL-5 cells; assay type: cell-based
UACC-62 = assay: Cytotoxicity against human UACC62 cells; assay type: cell-based; outline: as §3
IGROV-1 [23] = assay: Cytotoxicity against human IGROV1 cells; assay type: cell-based
OVCAR-4 [24] = assay: Cytotoxicity against human OVCAR4 cells; assay type: cell-based
OVCAR-8 [25] = assay: Cytotoxicity against human OVCAR8 cells; assay type: cell-based
SK-OV-3 = assay: Cytotoxicity against human SKOV3 cells; assay type: cell-based
786-0 = assay: Cytotoxicity against human 786-0 cells; assay type: cell-based
A498 = assay: Cytotoxicity against human A498 cells; assay type: cell-based
ACHN = assay: Cytotoxicity against human ACHN cells; assay type: cell-based
CAKI-1 = assay: Cytotoxicity against human Caki1 cells; assay type: cell-based
SN12C = assay: Cytotoxicity against human SN12C cells; assay type: cell-based; outline: as §3
PC-3 = assay: Cytotoxicity against human PC3 cells; assay type: cell-based
MCF7 [26] = assay: Cytotoxicity against human MCF7 cells; assay type: cell-based
[27] = Cytotoxicity against human Hs 578T cells; assay type: cell-based
BT-549 = assay: Cytotoxicity against human BT549 cells; assay type: cell-based

Compound: CC(C)C(/C=C/c1ccccc1)n1cc(/C=C/C(=O)NO)nn1 (stereo unspecified)
- GI50 (CCRF-CEM [1]): 351 nM
- GI50 (K562 [2]): 705 nM
- GI50 (SR): 213 nM
- GI50 (EKVX): 1810 nM
- GI50 (HOP-92 [3]): 1730 nM
- GI50 (NCI-H226 [4]): 2380 nM
- GI50 (NCI-H23 [5]): 1640 nM
- GI50 (NCI-H460 [6]): 761 nM
- GI50 (NCI-H522): 582 nM
- GI50 (COLO 205): 932 nM
- GI50 (HCT-116): 316 nM
- GI50 (HCT-15): 2900 nM
- GI50 (HT-29): 827 nM
- GI50 (SW-620 [7]): 649 nM
- GI50 (SF-295): 1470 nM
- GI50 (SNB-19): 2410 nM
- GI50 (U-251): 1130 nM
- GI50 (LOX IMVI [8]): 1180 nM
- GI50 (SK-MEL-2): 1520 nM
- GI50 (SK-MEL-28 [9]): 1590 nM
- GI50 (UACC-257): 3120 nM
- GI50 (IGROV-1 [10]): 1080 nM
- GI50 (OVCAR-3): 1530 nM
- GI50 (OVCAR-4 [11]): 4060 nM
- GI50 (OVCAR-8 [12]): 816 nM
- GI50 (RXF 393): 1190 nM
- GI50 (TK-10): 531 nM
- GI50 (UO-31): 1480 nM
- GI50 (DU-145): 1090 nM
- GI50 (MCF7 [13]): 1320 nM
- GI50 (MDA-MB-231): 1970 nM
- GI50 (T47D): 1240 nM
- LC50 (CCRF-CEM [14]): > 100000 nM
- LC50 (HL-60(TB)): > 100000 nM
- LC50 (K562 [15]): > 100000 nM
- LC50 (MOLT-4): > 100000 nM
- LC50 (HOP-92 [16]): 22100 nM
- LC50 (NCI-H226 [17]): 40100 nM
- LC50 (NCI-H23 [18]): 12600 nM
- LC50 (NCI-H322M): > 100000 nM
- LC50 (NCI-H460 [19]): 42900 nM
- LC50 (KM12): 9530 nM
- LC50 (SW-620 [20]): 9220 nM
- LC50 (LOX IMVI [21]): 5470 nM
- LC50 (MDA-MB-435): 31600 nM
- LC50 (SK-MEL-28 [22]): 44900 nM
- LC50 (SK-MEL-5): 5170 nM
- LC50 (UACC-62): 6610 nM
- LC50 (IGROV-1 [23]): 31600 nM
- LC50 (OVCAR-4 [24]): 71400 nM
- LC50 (OVCAR-8 [25]): > 100000 nM
- LC50 (SK-OV-3): 27800 nM
- LC50 (786-0): 6740 nM
- LC50 (A498): 8630 nM
- LC50 (ACHN): 71100 nM
- LC50 (CAKI-1): 6300 nM
- LC50 (SN12C): > 100000 nM
- LC50 (PC-3): 46500 nM
- LC50 (MCF7 [26]): > 100000 nM
- LC50 [27]: > 100000 nM
- LC50 (BT-549): > 100000 nM
